Calls of active or inactive are those of the source. The calls are words filed in the database; no cut-off is given here.
Legend:
OVCAR-5 = assay: Growth inhibition of human OVCAR5 cells; type: functional
Procedure, shortened: (§1)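 Five-dose testing was run within the NCI (Bethesda) in vitro Anticancer Screen Program on a panel of 53 human tumour cell lines from nine cancer types. Growth inhibition is reported as GI50.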

MCF7 [1] = assay: Cell cycle arrest in human MCF7 cells assessed as accumulation at G2/M phase at 30 uM after 24 hrs by FACS analysis; type: functional
Procedure, shortened: (§2)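 MCF-7 cells were treated at 30 µM for 24 h alongside a DMSO control. Fractions in G0, G1, S and G2/M phases were measured by FACS, and values are means of three experiments.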

MDA-MB-231 = assay: Growth inhibition of human MDA-MB-231 cells; type: functional; procedure, shortened: as §1
UACC-62 = assay: Growth inhibition of human UACC62 cells; type: functional
Procedure, shortened: (§3)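 Compounds that passed a preliminary screen were tested at five doses in the NCI (Bethesda) in vitro Anticancer Screen Program against a 53-line human tumour panel spanning leukemia, lung, colon, CNS, melanoma, ovarian, renal, prostate and breast. Growth inhibition is reported as GI50.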

EKVX = assay: Growth inhibition of human EKVX cells; type: functional; procedure, shortened: as §1
NCI-H522 = assay: Growth inhibition of human NCI-H522 cells; type: functional; procedure, shortened: as §1
NCI-H226 = assay: Growth inhibition of human NCI-H226 cells; type: functional; procedure, shortened: as §1
MCF7 [2] = assay: Growth inhibition of human MCF7 cells; type: functional; procedure, shortened: as §1
UO-31 = assay: Growth inhibition of human UO31 cells; type: functional; procedure, shortened: as §3
BT-549 = assay: Growth inhibition of human BT549 cells; type: functional; procedure, shortened: as §1
U-251 = assay: Growth inhibition of human U251 cells; type: functional; procedure, shortened: as §3
SK-OV-3 = assay: Growth inhibition of human SKOV3 cells; type: functional; procedure, shortened: as §3
MCF7 [3] = assay: Induction of apoptosis in human MCF7 cells assessed as decrease in procaspase 7 level at 30 uM after 24 hrs by Western blot analysis; type: functional, cell-based
Procedure, shortened: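 MCF-7 breast carcinoma cells were exposed to 30 µM compound for 24 h, with CA-4 as positive control. Cell lysates were then immunoblotted with antibodies to procaspase-7 and cleavage-specific PARP, using β-actin as loading control.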

SF-539 = assay: Growth inhibition of human SF539 cells; type: functional; procedure, shortened: as §1
MCF7 [4] = assay: Cell cycle arrest in human MCF7 cells assessed as accumulation at G1 phase at 10 uM after 24 hrs by FACS analysis; type: functional
Procedure, shortened: (§4)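 MCF-7 breast carcinoma cells were exposed to 10 µM test compound for 24 h, with DMSO as the vehicle control. Cell-cycle distribution was read by FACS as the percentage of cells in G0, G1, S and G2/M.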

MDA-MB-435 = assay: Growth inhibition of human MDA-MB-435 cells; type: functional; procedure, shortened: as §1
NCI-H460 = assay: Growth inhibition of human NCI-H460 cells; type: functional; procedure, shortened: as §1
SNB-19 = assay: Growth inhibition of human SNB19 cells; type: functional; procedure, shortened: as §3
KM12 = assay: Growth inhibition of human KM12 cells; type: functional; procedure, shortened: as §1
MCF7 [5] = assay: Cell cycle arrest in human MCF7 cells assessed as accumulation at G0 phase at 30 uM after 24 hrs by FACS analysis; type: functional; procedure, shortened: as §2
RXF 393 = assay: Growth inhibition of human RXF393 cells; type: functional; procedure, shortened: as §1
SF-295 = assay: Growth inhibition of human SF295 cells; type: functional; procedure, shortened: as §1
OVCAR-3 = assay: Growth inhibition of human OVCAR-3 cells; type: functional; procedure, shortened: as §1
LOX IMVI = assay: Growth inhibition of human LOXIMVI cells; type: functional; procedure, shortened: as §1
786-0 = assay: Growth inhibition of human 786-0 cells; type: functional; procedure, shortened: as §1
K562 = assay: Growth inhibition of human K562 cells; type: functional; procedure, shortened: as §1
NCI/ADR-RES = assay: Growth inhibition of human NCI/ADR-RES cells; type: functional; procedure, shortened: as §1
HCC 2998 = assay: Growth inhibition of human HCC2998 cells; type: functional; procedure, shortened: as §1
SNB-75 = assay: Growth inhibition of human SNB75 cells; type: functional; procedure, shortened: as §3
MCF7 [6] = assay: Cell cycle arrest in human MCF7 cells assessed as accumulation at G2/M phase at 10 uM after 24 hrs by FACS analysis; type: functional; procedure, shortened: as §4
COLO 205 = assay: Growth inhibition of human COLO205 cells; type: functional; procedure, shortened: as §1

COc1cc(/C=C/C(=O)c2cccc(-n3cc(-c4ccc(Cl)cc4)[nH]c3=O)c2)ccc1O
GI50 (OVCAR-5): 2 µM
Activity (MCF7 [1]): 10.35%
GI50 (MDA-MB-231): 3.87 µM
GI50 (UACC-62): 2.74 µM
GI50 (EKVX): 9.61 µM
GI50 (NCI-H522): 2.36 µM
GI50 (NCI-H226): 2.77 µM
GI50 (MCF7 [2]): 2.3 µM
GI50 (UO-31): 1.67 µM
GI50 (BT-549): 2.52 µM
GI50 (U-251): 2.23 µM
GI50 (SK-OV-3): 3.19 µM
Activity (MCF7 [3]): Active
GI50 (SF-539): 1.78 µM
Activity (MCF7 [4]): 46.69%
GI50 (MDA-MB-435): 2.25 µM
GI50 (NCI-H460): 3.9 µM
GI50 (SNB-19): 3.17 µM
GI50 (KM12): 1.48 µM
Activity (MCF7 [5]): 32.89%
GI50 (RXF 393): 6.4 µM
GI50 (SF-295): 10.5 µM
GI50 (OVCAR-3): 1.56 µM
GI50 (LOX IMVI): 1.63 µM
GI50 (786-0): 2.07 µM
GI50 (K562): 1.42 µM
GI50 (NCI/ADR-RES): 2.28 µM
GI50 (HCC 2998): 1.85 µM
GI50 (SNB-75): 2.75 µM
Activity (MCF7 [6]): 31.65%
GI50 (COLO 205): 3.4 µM
